OX1R antag-1: blocks the human orexin 1 receptor; O43613; CHO/OX1R cells, Fluo-8 calcium fluorescence, orexin A; inhibition, % at 5 µM; hit rate 0.43% among 330,000;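 active = inhibition above its plate's threshold, mean inhibition of all tested compounds on the plate plus 3 SD, cut at about 37% in these data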
Target sequence (O43613 whole entry, looked up): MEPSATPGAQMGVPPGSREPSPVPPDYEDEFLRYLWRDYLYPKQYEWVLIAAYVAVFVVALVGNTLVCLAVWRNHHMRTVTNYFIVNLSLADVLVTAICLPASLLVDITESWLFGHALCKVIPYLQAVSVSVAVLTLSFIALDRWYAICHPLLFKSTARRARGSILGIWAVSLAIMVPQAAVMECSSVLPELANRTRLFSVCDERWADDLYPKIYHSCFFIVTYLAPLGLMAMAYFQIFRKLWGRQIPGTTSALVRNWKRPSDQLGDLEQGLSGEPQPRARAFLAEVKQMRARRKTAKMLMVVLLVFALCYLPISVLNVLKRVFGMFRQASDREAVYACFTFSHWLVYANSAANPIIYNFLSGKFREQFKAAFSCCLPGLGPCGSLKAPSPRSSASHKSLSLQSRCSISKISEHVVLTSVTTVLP
CHO parental Ca: counter-screen for OX1R antagonists: effect in parental CHO cells. parental CHO-K1, ATP-induced calcium, Fluo-8 fluorescence. inhibition, % at 5.6 µM. hit rate 0.63% among 330,000;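 active = inhibition above that plate's mean sample inhibition plus 3 SD, cut at about 26% in these data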
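Material – parental CHO cells · Reagent – ATP stimulus · Compound – single nominal dose of 5.6 µM per compound · Detection – Fluo-8 fluorescence · Read-out basis – percent inhibition of calcium signal · Controls – ATP-challenged DMSO wells low, unchallenged DMSO wells high · Repeats – no replicates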
GPR7 antag: blocks human GPR7 receptor signaling; inhibition, % at 4.4 µM; P48145; GPR7-expressing cells, fluorescence antagonist assay; hit rate 1.1% among 290,000; in the data active = inhibition above about 16%, passing the limit was not always enough;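 also: cells stimulated with the agonist NPW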
TAAR1 agonist: human TAAR1 agonism | hit rate 0.99% among 360,000 | AID 624467 | activation, % at 3 µM | CHO RD-HGA16 TAAR1, Fluo-8 calcium fluorescence; vehicle wells 0%, saturating PEA agonist 100% | Q96RJ0;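 active = activation above the mean activation of all test compounds in the run plus 3 SD, cut at about 38% in these data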
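Test system: RD-HGA16 (CHO) cells co-expressing Gα16 and hTAAR1 / Benchmarks: DMSO vehicle as 0%, PEA at EC100 as 100% / Repeats: no replicates (n 1) / Measure: % activation from peak over basal fluorescence ratio, DMSO-to-PEA scaled / Timing: 17-24 h plating, Fluo-8 75 min 37 °C, 30 min RT / Technique: kinetic Fluo-8 calcium fluorescence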
OX1R antag-2: antagonists of human orexin 1 receptor (OX1R). O43613. OX1R-expressing cells, FRET antagonist read-out. hit rate 1.8% among 330,000. inhibition, % at 6.6 µM. AID 485270; in the data active = inhibition mostly above about 38%, no sharp cut-off; inactive = mostly below about 40%
TAAR1 antag: antagonists of human TAAR1. CHO RD-HGA16 TAAR1, Fluo-8 calcium fluorescence, antagonist. inhibition, % at 3 µM. hit rate 1.5% among 360,000. AID 624466;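 active = inhibition above a per-plate cutoff, the mean inhibition of test compounds on that plate plus 3 SD, cut at about 49% in these data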
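Test system: hTAAR1-expressing CHO RD-HGA16 cells, Gα16-coupled; Probe or stimulus: EC80 β-phenethylamine stimulus; Compound dosing: single nominal final test compound concentration of 3 µM; Timing: 140 s kinetic read after compound, 140 s after agonist; Signal: Fluo-8 calcium-sensitive fluorescence; Measure: % inhibition of agonist calcium response; Controls: DMSO and EC80 PEA controls.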
Hits are given with their value; 0 = inactive; - = not tested or not shown. Shown are actives, neighbours in structure and some others; about 4.5% of the full set was active somewhere.

SMILES	OX1R antag-1	CHO parental Ca	GPR7 antag	TAAR1 agonist	OX1R antag-2	TAAR1 antag
COCc1[nH]nc2c1C(c1ccc(F)cc1)NC2=O (centres undefined)	-	-	-	0	-	0
Cc1cc(CNC(=O)COc2ccc(F)cc2F)c2ccccc2n1	0	0	0	0	0	0
Cc1cc(S(=O)(=O)NCc2ccncc2)c(C)cc1Br	0	46	0	0	0	0
CCOc1ccc(CCNC(=O)CSCC(=O)Nc2cccc(C)c2)cc1OCC	0	0	-	0	0	0
COCCNC(=O)CN(C(=O)Cn1nnc2ccccc21)c1ccc(C)cc1	0	0	0	0	0	0
CCN(CC)S(=O)(=O)c1cccc(NC(=O)COc2ccc(C#N)cc2OC)c1	0	0	0	0	0	0
CCOC(=O)C1(Cc2ccccc2)CCN(Cc2cccc3c2OCO3)CC1	0	0	0	0	71.9	0
CCOC(=O)c1ccc(NC(=O)c2nc[nH]c2C(=O)NCCCCCNC(=O)OC(C)(C)C)cc1	0	0	-	0	0	56
Cc1cccc(-n2ncc3c(NCCc4ccc(S(N)(=O)=O)cc4)ncnc32)c1	0	0	0	0	0	0
Cc1onc(-c2ccccc2Cl)c1C(=O)N1CCCc2ccccc21	0	0	0	0	35.4	0
COC(=O)/C=C1\SC(=Nc2ccc(Cl)c(Cl)c2)NC1=O	0	0	0	0	0	0
CC(C)CCNc1ncnc2c1nnn2Cc1ccccc1Cl	0	0	0	40	0	0
CCOC(=O)C1CCCN(C(=O)c2cc3nc(-c4cccc(OC)c4)cc(C(F)(F)F)n3n2)C1 (centres undefined)	0	0	0	0	0	62.9
CC1CCCC(NC(=O)C2CCCN2S(=O)(=O)c2cccc3nsnc23)C1C (centres undefined)	0	0	0	0	70.6	0
CCc1ccc(S(=O)(=O)NCC2(N3CCOCC3)CCCCC2)cc1	0	0	-	0	0	0
OC[C@@H]1CN(Cc2ccc3c(c2)OCO3)C[C@H](n2cnc3c(N4CCN(c5ccccc5)CC4)ncnc32)O1	-	-	-	0	-	55
CC[C@H](C)Cc1cn([C@@H](CCCCNC(=O)OC(C)(C)C)C(=O)NCCCCCCCCCCC(=O)N2CCN(C(=O)OC(C)(C)C)CC2)nn1	0	0	-	0	0	63
CC(C)(C)OC(=O)[C@H](Cc1ccccc1)NC(=O)c1nc[nH]c1C(=O)NCCCCCN	0	0	-	0	0	0
COCCNC(=O)c1ccc2c(c1)C(=O)c1ccccc1-2	0	0	0	0	37	0
CCCn1c(SCCC(=O)O)nc2ccccc21	0	0	0	0	0	0
COc1ccc(C)cc1Nc1n[n+](-c2ccccc2)c(-c2c(Cl)cccc2Cl)s1	0	38	0	0	0	0
CC(=O)c1sc(N/N=C\c2ccc(N(C)C)cc2)nc1C	0	0	0	0	57.5	0
COc1ccc2ccccc2c1/C=N/Nc1ccc(Cl)c(C(=O)O)c1	0	0	0	0	0	0
C=CCn1c2ccccc2c2nnc(SCN3C(=O)c4ccccc4C3=O)nc21	0	0	0	0	0	51
CCOc1ccc(N(CC(=O)NCCc2ccc(C)cc2)S(=O)(=O)c2c(C)noc2C)cc1	0	0	0	0	0	0
SMILES	OX1R antag-1	CHO parental Ca	GPR7 antag	TAAR1 agonist	OX1R antag-2	TAAR1 antag
COCCCn1c(=NC(=O)c2ccccc2)c(C#N)cc2c(=O)n3cccc(C)c3nc21	0	0	0	0	55	0
CC1(C(=O)NS(=O)(=O)c2ccc3c(c2)CCO3)CCN1C(=O)C1(c2ccc(Cl)cc2)CCC1 (centres undefined)	-	-	-	0	-	0
COc1ccc(CCN=C(N)C(C)c2ccccc2)cc1OC (centres undefined)	0	0	0	0	0	0
COC(=O)Cc1nnn2c1CC(OC)c1ccccc1-2 (centres undefined)	-	-	-	0	-	0
COc1ccc(NCc2cc3cc(OC)ccc3[nH]c2=O)cc1	0	0	0	0	47	0
COc1cccc(CN(C)C(=O)c2cccc(S(=O)(=O)N3CCN(c4ccc(F)cc4)CC3)c2)c1OC	0	35.4	-	0	0	0
N#CC1=C(N)NC(SCc2ccc(Cl)cc2)=C(C#N)C12CCCCC2	54	47	0	0	0	62
CC(C)N1CCN(C(=O)c2ccc([N+](=O)[O-])cc2)CC1	0	0	-	0	0	0
CCc1ccc(S(=O)(=O)/N=C2\C=C(NS(=O)(=O)c3ccccc3)C(=O)c3ccccc32)cc1	-	-	0	0	-	0
c1ccc(C[n+]2csc3ccccc32)cc1	0	29	0	0	0	0
CC(C)(C)OC(=O)NCCCCCNC(=O)c1[nH]cnc1C(=O)N[C@@H](Cc1ccccc1)C(=O)OC(C)(C)C	0	40	-	-	0	-
CC(=O)Nc1ccc(NC(=O)COC(=O)c2cc([N+](=O)[O-])ccc2N2CCOCC2)cc1	0	0	0	0	0	0
Cc1ccc(CNC(=O)c2ccc(N3CCC4(CC3)CC(c3cccc(Br)c3)=NO4)c([N+](=O)[O-])c2)cc1	0	0	-	0	0	0
CC(NC(=O)c1cc(COc2ccc(-n3cncn3)cc2)on1)c1ccc(F)cc1 (centres undefined)	-	-	-	0	-	0
CC(=O)Nc1ccc(S(=O)(=O)N(Cc2ccccc2)C(C)C)cc1	0	0	0	0	43	0
Nc1ncnc2c1ncn2[C@@H]1O[C@H](C(=O)N(CCC2=CCCCC2)CC2CC2)[C@@H](O)[C@H]1O	-	-	-	0	-	0
CCNc1nc(NC(C)(C)C)nc(SCC(N)=O)n1	0	0	0	0	0	0
COC(=O)C1=C(C)NC(=O)NC1c1ccc([N+](=O)[O-])o1 (centres undefined)	0	0	0	0	76.6	0
CCOc1cc(C)c(S(=O)(=O)NC2CC(C)(C)NC(C)(C)C2)cc1C	0	0	0	0	0	0
Cc1ccc(Cl)cc1N1CCN(S(=O)(=O)N2CCCCC2)CC1	0	0	23	0	0	0
N#CC1=C(N)NC(SCc2ccc(Br)cc2)=C(C#N)C12CCCCC2	0	45	0	0	0	0
CCC1(c2ccccc2)NC(=O)N(CC(=O)Nc2ccccc2N2CCCC2)C1=O (centres undefined)	0	0	-	39	0	0
CC(=O)c1cccc(OCc2cc(C(=O)N(C)Cc3cnccn3)no2)c1	0	0	0	0	0	0
COc1ccc2[nH]c(=O)c(CNc3cccc(C)c3)cc2c1	0	0	0	0	48	0
COc1ccc(C(C)(O)c2nc(-c3ccc(S(C)(=O)=O)cc3)cs2)cc1 (centres undefined)	-	-	-	0	-	0
O=C(O)c1cccc(N2C(=O)c3ccc(Oc4ccc(Cl)cc4)cc3C2=O)c1	0	0	0	0	0	0
CCOc1ncccc1C(=O)Nc1ccc2nc(C)sc2c1	0	0	0	0	76.2	0
CSc1ccc(Cn2c(C)c(C(=O)NCc3ccc4c(c3)OCO4)sc2=O)cc1	-	-	-	0	-	0
OC(CNCCc1ccc(C(F)(F)F)cc1)COC(c1ccccc1)c1ccccc1 (centres undefined)	49	89	0	0	0	0

Assay outcomes as filed in PubChem BioAssay.
